From ChEMBL document CHEMBL4325839, “Design, synthesis and biological evaluations of quaternization harman analogues as potential antibacterial agents” (Eur J Med Chem, 2018)
Converted amounts (≈) assume the structure as drawn.

Assays:
[1] = system: Ralstonia solanacearum; assay: Antibacterial activity against Ralstonia solanacearum CGMCC 1.12711 measured after 12 to 14 hrs by double dilution method; type: functional
In short: (§1)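 Broth double-dilution MIC per NCCLS. Bacteria at 1×10^6 CFU/mL in Luria-Bertani medium. Compounds dissolved in DMSO as stock, then diluted in medium to 200, 100, 50, 25, 12.5, 6.25 and 3.125 nmol/mL (DMSO <0.5%); some also tested at 256–1 µg/mL. Incubated at 37 °C for 12–14 h. MIC read as lowest concentration giving visible growth inhibition.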

[2] = system: Staphylococcus aureus; assay: Antibacterial activity against methicillin-resistant Staphylococcus aureus ATCC 43300 after 12 to 14 hrs by double dilution method; type: functional; in short: as §1
[3] = system: Bacillus subtilis; assay: Antibacterial activity against Bacillus subtilis 769 after 12 to 14 hrs by double dilution method; type: functional
[4] = system: Staphylococcus aureus; assay: Antibacterial activity against Staphylococcus aureus CGMCC 1.8721 after 12 to 14 hrs by double dilution method; type: functional
[5] = system: Bacillus cereus; assay: Antibacterial activity against Bacillus cereus CGMCC 1.1846 after 12 to 14 hrs by double dilution method; type: functional
[6] = system: Escherichia coli; assay: Antibacterial activity against Escherichia coli CGMCC 1.1636 after 12 to 14 hrs by double dilution method; type: functional
[7] = Cytotoxicity against human L02 cells assessed as cell viability at 8 ug/ml by MTT assay; type: cell-based; details: read-out: Activity
In short: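 MTT viability assay on normal cells (MARC 145 monkey kidney, L02 human hepatocyte) exposed to 8 µg/mL; MTT in PBS then 4 h at 37 °C, 5% CO2; formazan dissolved in DMSO with 15 min shaking; absorbance at 540 nm; viability = treated/untreated absorbance × 100%.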

[8] = Cytotoxicity against […] MARC145 cells assessed as cell viability at 8 ug/ml by MTT assay; type: cell-based; details: chlorocebus aethiops, read-out: Activity

SMILES | MIC [1] | MIC [2] | MIC [3] | MIC [4] | MIC [5] | MIC [6] | viability at 8 ug/ml [7] | viability at 8 ug/ml [8]
COC(=O)c1ccc(-c2c3[nH]c4ccc(OC)cc4c3cc[n+]2Cc2cccc(F)c2)cc1 | 150 µM | 200 µM | 75 µM | 200 µM | 200 µM |  |  | 
COC(=O)c1ccc(-c2c3[nH]c4ccccc4c3cc[n+]2Cc2ccc(C(F)(F)F)cc2)cc1 | 50 µM | 50 µM | 50 µM | 50 µM | 100 µM | 200 µM |  | 
COc1ccc2[nH]c3c(-c4ccccn4)[n+](Cc4ccc(C)cc4)ccc3c2c1 | 100 µM | 100 µM | 100 µM | 100 µM | 200 µM | > 200 µM |  | 
COc1ccc2[nH]c3c(-c4ccco4)[n+](Cc4ccc(C)cc4)ccc3c2c1 | 25 µM | 50 µM | 25 µM | 50 µM | 100 µM | 100 µM |  | 
COC(=O)c1ccc(-c2c3[nH]c4ccc(OC)cc4c3cc[n+]2Cc2cccc(Br)c2)cc1 | 25 µM | 50 µM | 25 µM | 50 µM | 75 µM |  |  | 
COC(=O)c1ccc(-c2c3[nH]c4ccc(OC)cc4c3cc[n+]2Cc2ccc([N+](=O)[O-])cc2)cc1 | 100 µM | 200 µM | 200 µM | 100 µM | 200 µM |  |  | 
COc1ccc2[nH]c3c(-c4ccccn4)[n+](Cc4ccccc4)ccc3c2c1 | > 200 µM | > 200 µM | > 200 µM | > 200 µM | > 200 µM | > 200 µM |  | 
COc1ccc2[nH]c3c(-c4ccc5c(c4)OCO5)[n+](Cc4ccccc4)ccc3c2c1 | 50 µM | 50 µM | 50 µM | 100 µM | 200 µM | > 200 µM |  | 
COC(=O)c1ccc(-c2c3[nH]c4ccc(OC)cc4c3cc[n+]2Cc2ccc(F)cc2)cc1 | 150 µM | 200 µM | 75 µM | 100 µM | 200 µM |  |  | 
COC(=O)c1ccc(-c2c3[nH]c4ccc(OC)cc4c3cc[n+]2Cc2ccccc2)cc1 | 100 µM | 200 µM | 100 µM | 100 µM | 200 µM | > 200 µM |  | 
COC(=O)c1ccc(-c2c3[nH]c4ccc(OC)cc4c3cc[n+]2Cc2ccccc2F)cc1 | 150 µM | 200 µM | 100 µM | 200 µM | 200 µM |  |  | 
c1coc(-c2nccc3c2[nH]c2ccccc23)c1 | > 200 µM | > 200 µM | > 200 µM | > 200 µM | > 200 µM | > 200 µM |  | 
COC(=O)c1ccc(-c2nccc3c2[nH]c2ccc(OC)cc23)cc1 | > 200 µM | > 200 µM | > 200 µM | > 200 µM | > 200 µM | > 200 µM |  | 
COC(=O)c1ccc(-c2c3[nH]c4ccc(OC)cc4c3cc[n+]2Cc2ccc(F)cc2F)cc1 | 100 µM | > 200 µM | 100 µM | 100 µM | 200 µM |  |  | 
FC(F)(F)c1ccc(C[n+]2ccc3c([nH]c4ccccc43)c2-c2ccccn2)cc1 | 50 µM | 50 µM | 50 µM | 25 µM | 100 µM | > 200 µM |  | 
Cc1ccc(C[n+]2ccc3c([nH]c4ccccc43)c2-c2ccccn2)cc1 | 50 µM | 50 µM | 100 µM | 25 µM | 100 µM | > 200 µM |  | 
COC(=O)c1ccc(-c2c3[nH]c4ccc(OC)cc4c3cc[n+]2Cc2ccc(C)cc2)cc1 | 50 µM | 100 µM | 50 µM | 50 µM | 50 µM | > 200 µM |  | 
FC(F)(F)c1ccc(C[n+]2ccc3c([nH]c4ccccc43)c2-c2ccco2)cc1 | 25 µM | 25 µM | 25 µM | 25 µM | 50 µM | 50 µM | 76.2% | 87.1%
CO/N=C(\C(=O)N[C@@H]1C(=O)N2C(C(=O)O)=C(COC(C)=O)CS[C@H]12)c1csc(N)n1 [CEFOTAXIME SODIUM] | 3.12 µM | 25 µM | 3.12 µM | 1.56 µM | 25 µM | 1.56 µM |  | 
COC(=O)c1ccc(-c2c3[nH]c4ccc(OC)cc4c3cc[n+]2Cc2ccc(Br)cc2)cc1 | 25 µM | 37.5 µM | 25 µM | 25 µM | 37.5 µM |  | 73.5% | 94.8%

SMILES | MIC [1] | MIC [2] | MIC [3] | MIC [4] | MIC [5] | MIC [6] | viability at 8 ug/ml [7] | viability at 8 ug/ml [8]
Cc1ccc(C[n+]2ccc3c([nH]c4ccccc43)c2-c2ccc3c(c2)OCO3)cc1 | 50 µM | 50 µM | 25 µM | 50 µM | 100 µM | > 200 µM |  | 
Cc1ccc(C[n+]2ccc3c([nH]c4ccccc43)c2-c2ccco2)cc1 | 25 µM | 50 µM | 25 µM | 50 µM | 100 µM | 100 µM |  | 
COc1ccc2[nH]c3c(-c4ccc5c(c4)OCO5)nccc3c2c1 | > 200 µM | 200 µM (≈ 63.7 µg/mL) | > 200 µM | 200 µM (≈ 63.7 µg/mL) | > 200 µM | > 200 µM |  | 
c1ccc(C[n+]2ccc3c([nH]c4ccccc43)c2-c2ccc3c(c2)OCO3)cc1 | 100 µM | 100 µM | 50 µM | 100 µM | 100 µM | > 200 µM |  | 
COC(=O)c1ccc(-c2c3[nH]c4ccccc4c3cc[n+]2Cc2ccc(C)cc2)cc1 | 50 µM | 50 µM | 50 µM | 50 µM | 100 µM | 200 µM |  | 
c1ccc(-c2nccc3c2[nH]c2ccccc23)nc1 | > 200 µM | > 200 µM | > 200 µM | > 200 µM | > 200 µM | > 200 µM |  | 
c1ccc(C[n+]2ccc3c([nH]c4ccccc43)c2-c2ccco2)cc1 | 100 µM | 100 µM | 100 µM | 100 µM | > 200 µM | > 200 µM |  | 
c1ccc(C[n+]2ccc3c([nH]c4ccccc43)c2-c2ccccn2)cc1 | > 200 µM | > 200 µM | > 200 µM | > 200 µM | > 200 µM | > 200 µM |  | 
COc1ccc2[nH]c3c(-c4ccc5c(c4)OCO5)[n+](Cc4ccc(C)cc4)ccc3c2c1 | 25 µM | 25 µM | 25 µM | 25 µM | 50 µM | 200 µM | 82.2% | 98.5%
COc1ccc2[nH]c3c(-c4ccco4)nccc3c2c1 | > 200 µM | > 200 µM | > 200 µM | > 200 µM | > 200 µM | > 200 µM |  | 
C[C@@H]1O[C@@H]1P(=O)(O)O [PHOSPHOMYCIN DISODIUM] | 50 µM | 50 µM | 12.5 µM | 100 µM | 25 µM | 6.25 µM |  | 
COC(=O)c1ccc(-c2c3[nH]c4ccc(OC)cc4c3cc[n+]2Cc2ccc(Cl)cc2)cc1 | 37.5 µM | 100 µM | 50 µM | 50 µM | 50 µM |  |  | 
c1ccc2c(c1)[nH]c1c(-c3ccc4c(c3)OCO4)nccc12 | > 200 µM | > 200 µM | > 200 µM | > 200 µM | > 200 µM | > 200 µM |  | 
COc1ccc2[nH]c3c(-c4ccco4)[n+](Cc4ccc(C(F)(F)F)cc4)ccc3c2c1 | 25 µM | 25 µM | 25 µM | 25 µM | 50 µM | 50 µM | 74.3% | 88.5%
COc1ccc2[nH]c3c(-c4ccco4)[n+](Cc4ccccc4)ccc3c2c1 | 100 µM | 100 µM | 50 µM | 100 µM | 200 µM | > 200 µM |  | 
COC(=O)c1ccc(-c2c3[nH]c4ccc(OC)cc4c3cc[n+]2Cc2ccccc2Br)cc1 | 50 µM | 75 µM | 50 µM | 75 µM | 100 µM |  |  | 
COC(=O)c1ccc(-c2nccc3c2[nH]c2ccccc23)cc1 | > 200 µM | > 200 µM | > 200 µM | > 200 µM | > 200 µM | > 200 µM |  | 
COc1ccc2[nH]c3c(-c4ccccn4)[n+](Cc4ccc(C(F)(F)F)cc4)ccc3c2c1 | 100 µM | 100 µM | 100 µM | 100 µM | 200 µM | > 200 µM |  | 
COc1ccc2[nH]c3c(-c4ccccn4)nccc3c2c1 | > 200 µM | > 200 µM | > 200 µM | > 200 µM | > 200 µM | > 200 µM |  | 
COC(=O)c1ccc(-c2c3[nH]c4ccccc4c3cc[n+]2Cc2ccccc2)cc1 | 100 µM | 200 µM | 100 µM | 100 µM | 200 µM | > 200 µM |  | 
